Rows were chosen to be rich in hits. Some 2.5% of all compounds tested hit in one or more screens of this group.
SIAE primary = human SIAE inhibitors, primary screen, biochemical, fluorescence polarization, FP-Rh probe, 1536-well HTS. Sialate O-acetylesterase (Homo sapiens), Q9HAT2. SIAE FP-Rh probe binding. inhibition, % at 9.66 µM. 370,000 compounds, 0.69% hits. AID 1053197, 2014;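 active means inhibition above a cutoff: mean of compounds within the control limits plus 3 SD of those, cut at about 17% in these data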;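 further: 0% = plate median of compound wells and 100% = probe without SIAE protein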
HTRA1 inhibitor = HTRA1 serine protease inhibitors, primary screen, biochemical, fluorescence polarization, HTS | Q92743 | recombinant HTRA1, FP-rhodamine activity-based probe | inhibition, % at 5.96 µM | 340,000 compounds, 0.5% hits; in the data active means inhibition above about 36%;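 further: 0% = enzyme with DMSO and 100% = wells lacking enzyme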
PRMT1 inh = PRMT1 methyltransferase inhibitors, primary screen, biochemical, fluorescence polarization. Protein arginine N-methyltransferase 1 (Homo sapiens), Q99873. recombinant PRMT1, activity-based probe fluorescence polarization. inhibition, % at 2.79 µM. 370,000 compounds, 1.3% hits. AID 652257, 2013;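 active means inhibition above about 21% made by adding two undisclosed values, limit read from the data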
TCR CD3 inh = inhibitors of human TCR-CD3 interaction, primary screen, biochemical, fluorescence, TAMRA-labeled TCR probe; T-cell receptor (TCR); inhibition, % at 9.4 µM; 360,000 compounds, 0.37% hits; in the data active means inhibition above about 19%;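 further: recombinant mutant TCR 2C K166C tagged with TAMRA read by polarization; 0% = receptor in buffer alone and 100% = receptor with positive control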
mABHD4 FP = ABHD4 inhibitors, primary screen, biochemical, fluorescence polarization, mouse | (Lyso)-N-acylphosphatidylethanolamine lipase (Mus musculus), Q8VD66 | purified mABHD4, FP-Rh probe fluorescence polarization | inhibition, % at 8.92 µM | 370,000 compounds, 0.54% hits | AID 720543, 2013;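 active means inhibition exceeding the mean over every tested compound plus 3 SD, cut at about 30% in these data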;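 further: 0% = plate median of compound wells and 100% = S159A mutant with DMSO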
Target sequence (Q8VD66 whole entry, looked up): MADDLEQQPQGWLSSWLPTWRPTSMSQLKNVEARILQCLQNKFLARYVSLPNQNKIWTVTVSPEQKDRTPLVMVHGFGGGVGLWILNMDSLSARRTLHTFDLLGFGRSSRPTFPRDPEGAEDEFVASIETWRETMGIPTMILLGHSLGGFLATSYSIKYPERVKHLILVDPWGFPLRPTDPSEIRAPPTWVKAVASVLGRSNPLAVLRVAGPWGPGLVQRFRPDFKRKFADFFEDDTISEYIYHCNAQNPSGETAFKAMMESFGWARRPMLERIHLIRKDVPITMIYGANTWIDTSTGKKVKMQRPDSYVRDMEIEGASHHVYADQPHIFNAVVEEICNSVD
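Assay system: mABHD4 protein; medium: HEPES pH 7.0, NaCl, Pluronic buffer; dosing: 8.92 µM, single dose; schedule: 45 min + 60 min at 25 °C; signal: FP readout, ex 525 nm / em 598 nm; read-out: normalized percent inhibition of probe labeling; repeats: single replicate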
* hit, by the source's call; / = not tested or not shown.

SMILES	SIAE primary	HTRA1 inhibitor	PRMT1 inh	TCR CD3 inh	mABHD4 FP
Cc1oc(-c2ccc(Cl)cc2)cc1C(=O)N1CCC1(C)C(=O)O (stereo not given)	-2	/	23*	3	-4
Cc1nc2c(=O)[nH]c(=S)n(C)c2nc1C	-3	3	23*	-4	8
CC1CCCN(C(=O)c2ccc3ncsc3c2)C1 (stereo not given)	10	1	24*	1	3
Nc1cc(Cl)nnc1Cl	-1	2	4	-2	3
S=c1[nH]nc(COc2ccccc2)n1/N=C/c1ccccc1Cl	7	-6	23*	-11	-2
O=C1C=C(c2ccc3ccccc3c2)C[C@@H](c2ccc(F)cc2)C1	-4	-45	0	-4	-5
CC(=O)Nc1ccc(NC(=S)Nc2ccccc2)cc1	2	2	1	-3	9
Cc1cc(C)nc(SC2CC(=O)N(c3ccc(Br)cc3)C2=O)n1 (stereo not given)	5	0	4	-6	-2
Cc1[nH]c2ccccc2c1/C=N/Nc1cccc(C(=O)O)c1	7	18	5	12	34*
O=C(Nc1ccc(F)cc1)OCc1cn(Cc2ccc(F)c(F)c2)nn1	-5	/	-3	/	-6
Cc1ccc(S(=O)(=O)C(C#N)c2nc3ccccc3nc2N2CCCC2)cc1 (stereo not given)	6	4	58*	-5	16
CC(C)CC(=O)Nc1nc2ccc(S(C)(=O)=O)cc2s1	-4	1	23*	-6	-14
O=c1c2cc(C(F)(F)F)ccc2sn1-c1ccccc1	3	2	71*	8	8
CCOC(=O)c1c(NC(=S)Nc2ccc(Cl)cc2)sc(C)c1C	-2	-1	-4	1	3
O=C(O)c1ccc(COc2ccc3ccccc3c2)o1	-1	1	-4	-2	-1
Nc1ccc(S(=O)(=O)Nc2nccs2)cc1N=Nc1ccccc1[N+](=O)[O-]	5	8	25*	11	15
COc1ccc(Cn2c(C)nc3c(c2=O)c2nc4ccccc4nc2n3Cc2ccco2)cc1	-31	-35	40*	-2	-6
CC1(OC(=O)C2CCCC2)C(=O)C=C2C=C(c3ccsc3)N(C3CC3)C=C2C1=O (stereo not given)	11	20	7	-3	12
COc1ccnc(CS(=O)c2nc3cc(C(O)(F)F)ccc3[nH]2)c1OC (stereo not given)	7	3	14	1	6
CCc1ccc(C(=O)CSc2ncn[nH]2)cc1	3	-2	23*	0	4
CC(=O)N(C1=C(Cl)C(=O)c2ccccc2C1=O)C1CCCCC1	12	12	92*	0	11
COc1ccc(N2CCN(C(=O)CCc3c[nH]c4ccccc34)CC2)cc1	10	1	1	-7	-3
NS(=O)(=O)c1ccc(CNS(=O)(=O)c2ccc3ccccc3c2)cc1	-2	-3	1	-6	-9
COc1ccc(Nc2nnc(-c3ccc4c(c3)OCO4)o2)cc1	0	/	24*	2	6
COc1cc(NC(=O)COC(=O)[C@@H]2CCCN2S(=O)(=O)c2ccc(Cl)cc2)cc(OC)c1OC	18*	-4	2	3	-3
SMILES	SIAE primary	HTRA1 inhibitor	PRMT1 inh	TCR CD3 inh	mABHD4 FP
COc1ccc(S(=O)(=O)N2CCOCC2)cc1NC(=O)CCNC(=O)c1ccc([N+](=O)[O-])cc1	-1	0	-9	-2	7
O=C(CCCN1C(=O)/C(=C\c2ccccc2)SC1=S)Nc1ccc(O)cc1C(=O)O	7	-4	6	5	5
COc1ccc(/C=N/Nc2cc(C)nc3c(C)cccc23)cc1	-4	-22	-5	-4	9
CC1=NN(C(=O)c2ccccc2C)C(O)(c2ccc(Cl)cc2)C1 (stereo not given)	6	21	-1	14	-2
C#CC[N+](C)(C)CCCCCCCCCCCC	-7	3	3	-6	11
CC(C)(C)c1ccc(-c2nnc(SCC(=O)Nc3ccc(Oc4ccccc4)cc3)n2Cc2ccco2)cc1	5	/	-2	/	0
O=C(NC1CCCC1)c1ccc2nc(-c3ccco3)c(-c3ccco3)nc2c1	/	58*	/	/	/
CC(=O)OCC1=C(C(=O)O)N2C(=O)C(NC(=O)CC(C)c3ccccc3)C2SC1 (stereo not given)	5	4	22*	-5	8
COCCCNC(=O)c1ccc2c3c(onc13)-c1ccccc1C2=O	/	6	/	/	/
COC(=O)c1ccc(CNC(=O)C2CCC(=O)N(CCN3CCOCC3)C2)cc1 (stereo not given)	-1	2	-3	5	6
Cc1ccc(CN2CCCCC(NC(=O)C(C)(C)C)C2=O)cc1 (stereo not given)	0	/	-1	/	3
COc1ccc(CCNC2=C(Cl)C(=O)N(CCc3ccccc3)C2=O)cc1OC	8	-23	2	-1	-5
O=S(=O)(Nc1cccc2[nH]ncc12)c1cccs1	7	0	0	2	3
O=C(Sc1n[nH]c(=O)[nH]c1=O)c1ccccc1	5	6	88*	1	1
NC(=O)C1CCN(C2=C(Cl)C(=O)c3ccccc3C2=O)CC1	-4	10	25*	4	7
COc1ccc(Cl)cc1NC(=O)CSc1nnc(Cc2ccc(C)cc2)c(=O)[nH]1	-12	-49	24*	1	-27
O=S1(=O)CCOC[C@H](c2ccccc2)N1Cc1ccccc1	-4	0	-2	5	1
Cc1ccc(NNC(=O)c2ccno2)cc1C	-2	6	23*	-5	-3
COC(=O)[C@]12C[C@H](CC(=O)N3CCC(c4ccccc4)CC3)C(=O)N(CCC3=CCCCC3)C1=C[C@H](C(C)(C)C)O[C@@H]2C	-6	/	3	-3	-7
COc1ccc(Cc2c(O)nc(SCC(=O)c3ccc(OC)cc3)[nH]c2=O)cc1	-5	-1	22*	-6	5
Cc1ccc(C2NC(=O)c3n[nH]c(C(C)C)c32)cc1 (stereo not given)	0	/	-7	-5	-3
Cc1cc(C)nc(N/N=C2/CCCC/C2=C\c2ccccc2)n1	5	-8	-4	2	0
N#CC1=C(N)Oc2cc(N)ccc2C1c1ccsc1 (stereo not given)	8	8	-4	1	-5
CN(C)CCCN1c2ccc([N+](=O)[O-])cc2CCc2cc([N+](=O)[O-])ccc21	-1	1	22*	-6	2
Cc1cccc(C(=O)N/C(=C\c2ccco2)C(=O)N2CCCC2)c1	11	4	23*	11	21
C=C(C)COc1ccc(C2NC(=O)c3ccccc3O2)cc1OCC (stereo not given)	1	2	-1	-6	-2

From PubChem
